Values belong to the compound of their own block, whether it stands above or below them.
Key:
[1] = Volume of distribution at steady state in mouse; assay type: ADME, organism-based; conditions: in vivo, read-out: Vdss
[2] = Stability in human hepatocytes assessed as compound remaining incubated for 60 mins under shaking condition by LC-MS/MS analysis; assay type: ADME, cell-based, Hepatocyte; conditions: read-out: Stability
How it was run: (§1)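 Human and rat hepatocytes exposed to compound; percent parent remaining reported.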

[3] = biological target: T1, C-C chemokine receptor type 4 (Homo sapiens, UniProt P51679); experiment: Antagonist activity at human CCR4 expressed in rat chem-5 cells assessed as inhibition of CCL22-induced calcium flux measured at 2.5 secs time interval for 45 secs by fluorescence assay; assay type: functional, cell-based
T1 sequence (P51679 whole entry): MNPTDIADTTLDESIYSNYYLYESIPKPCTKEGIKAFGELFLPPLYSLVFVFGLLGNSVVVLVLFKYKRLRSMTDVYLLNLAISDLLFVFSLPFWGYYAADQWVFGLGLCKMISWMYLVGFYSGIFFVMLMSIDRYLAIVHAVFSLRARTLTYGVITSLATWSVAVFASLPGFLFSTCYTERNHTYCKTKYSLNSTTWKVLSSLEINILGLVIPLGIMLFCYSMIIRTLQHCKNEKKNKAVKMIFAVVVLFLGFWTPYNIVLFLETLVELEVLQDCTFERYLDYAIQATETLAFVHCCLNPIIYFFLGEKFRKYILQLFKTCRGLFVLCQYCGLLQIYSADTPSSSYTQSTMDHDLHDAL
How it was run: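 Calcium flux functional readout of CCR4 antagonism, run without serum; IC50 reported.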

[4] = Half-life in mouse; assay type: ADME, organism-based; conditions: in vivo
[5] = Stability in rat hepatocytes assessed as compound remaining incubated for 60 mins under shaking condition by LC-MS/MS analysis; assay type: ADME, cell-based, Hepatocyte; conditions: read-out: Stability; how it was run: as §1
[6] = Clearance in mouse; assay type: ADME, organism-based; conditions: in vivo
[7] = Bioavailability in mouse; assay type: ADME, organism-based; conditions: in vivo
[8] = Hepatic clearance in rat at 0.5 mg/kg, iv; assay type: ADME, organism-based; conditions: in vivo
[9] = AUCinfinity in rat at 0.5 mg/kg, iv; assay type: ADME, organism-based; parameters: dose 0.5 mg/kg, route intravenous, time infinity; conditions: in vivo
[10] = Oral bioavailability in rat at 2 mg/kg, po; assay type: ADME, organism-based; conditions: in vivo
[11] = Volume of distribution at steady state in rat at 0.5 mg/kg, iv or 2 mg/kg, po; assay type: ADME, organism-based; conditions: in vivo, read-out: Vdss
Cytochrome P450 1A2 = biological target: T2, Cytochrome P450 1A2 (Homo sapiens, UniProt P05177); experiment: Inhibition of CYP1A2 (unknown origin); assay type: ADME
T2 sequence (P05177 whole entry): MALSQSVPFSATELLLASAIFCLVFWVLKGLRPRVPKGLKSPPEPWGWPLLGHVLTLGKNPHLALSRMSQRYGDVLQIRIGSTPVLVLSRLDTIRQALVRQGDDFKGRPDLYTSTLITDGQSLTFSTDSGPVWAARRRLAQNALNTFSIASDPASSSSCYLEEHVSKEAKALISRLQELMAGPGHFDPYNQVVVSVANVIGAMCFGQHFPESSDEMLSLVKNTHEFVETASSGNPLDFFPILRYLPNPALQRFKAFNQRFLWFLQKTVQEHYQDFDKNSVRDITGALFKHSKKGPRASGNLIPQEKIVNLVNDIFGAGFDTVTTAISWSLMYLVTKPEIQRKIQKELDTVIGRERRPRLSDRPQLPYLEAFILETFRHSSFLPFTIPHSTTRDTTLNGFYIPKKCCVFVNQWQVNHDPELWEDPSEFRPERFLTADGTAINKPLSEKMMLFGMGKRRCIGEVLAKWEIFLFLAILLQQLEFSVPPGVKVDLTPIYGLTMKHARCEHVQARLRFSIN
How it was run: (§2)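 CYP inhibition tested against 1A2, 2C9, 2C19, 2D6 and 3A4; IC50 in μM.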

[12] = Hepatic clearance in rat at 0.5 mg/kg, iv or 2 mg/kg, po; assay type: ADME, organism-based; conditions: in vivo
Cytochrome P450 3A4 = Cytochrome P450 3A4 (Homo sapiens, UniProt P08684); experiment: Inhibition of CYP3A4 (unknown origin); assay type: ADME; how it was run: as §2
Chain of Cytochrome P450 3A4 (P08684 whole entry): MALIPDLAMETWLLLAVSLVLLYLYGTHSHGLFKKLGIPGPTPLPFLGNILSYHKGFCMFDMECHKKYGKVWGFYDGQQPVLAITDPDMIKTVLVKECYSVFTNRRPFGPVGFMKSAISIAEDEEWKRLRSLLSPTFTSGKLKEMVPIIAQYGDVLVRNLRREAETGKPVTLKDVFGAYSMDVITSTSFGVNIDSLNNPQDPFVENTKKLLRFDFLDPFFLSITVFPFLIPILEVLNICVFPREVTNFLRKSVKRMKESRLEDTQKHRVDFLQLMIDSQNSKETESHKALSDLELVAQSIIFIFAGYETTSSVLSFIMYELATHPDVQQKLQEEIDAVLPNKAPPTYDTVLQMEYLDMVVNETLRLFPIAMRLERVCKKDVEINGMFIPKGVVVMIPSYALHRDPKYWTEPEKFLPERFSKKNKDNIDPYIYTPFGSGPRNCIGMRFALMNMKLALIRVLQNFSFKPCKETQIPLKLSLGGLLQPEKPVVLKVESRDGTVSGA

[13] = AUC(0 to infinity) in rat at 2 mg/kg, po; assay type: ADME, organism-based; parameters: dose 2 mg/kg, route oral, time infinity; conditions: in vivo
Cytochrome P450 2C9 = Cytochrome P450 2C9 (Homo sapiens, UniProt P11712); experiment: Inhibition of CYP2C9 (unknown origin); assay type: ADME; how it was run: as §2
Chain of Cytochrome P450 2C9 (P11712 whole entry): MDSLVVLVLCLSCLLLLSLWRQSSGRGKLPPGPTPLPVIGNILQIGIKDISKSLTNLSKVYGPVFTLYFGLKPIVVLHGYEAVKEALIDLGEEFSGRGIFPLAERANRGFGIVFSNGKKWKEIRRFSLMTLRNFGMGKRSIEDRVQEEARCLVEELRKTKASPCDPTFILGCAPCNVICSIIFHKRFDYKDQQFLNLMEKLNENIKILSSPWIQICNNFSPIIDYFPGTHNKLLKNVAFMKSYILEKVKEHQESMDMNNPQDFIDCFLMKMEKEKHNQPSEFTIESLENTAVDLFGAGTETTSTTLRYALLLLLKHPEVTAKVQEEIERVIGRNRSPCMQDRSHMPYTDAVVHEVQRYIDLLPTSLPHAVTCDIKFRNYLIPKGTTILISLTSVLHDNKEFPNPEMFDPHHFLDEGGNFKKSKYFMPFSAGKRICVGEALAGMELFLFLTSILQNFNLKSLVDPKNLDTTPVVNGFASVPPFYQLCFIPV

Cytochrome P450 2D6 = Cytochrome P450 2D6 (Homo sapiens, UniProt P10635); experiment: Inhibition of CYP2D6 (unknown origin); assay type: ADME; how it was run: as §2
Chain of Cytochrome P450 2D6 (P10635 whole entry): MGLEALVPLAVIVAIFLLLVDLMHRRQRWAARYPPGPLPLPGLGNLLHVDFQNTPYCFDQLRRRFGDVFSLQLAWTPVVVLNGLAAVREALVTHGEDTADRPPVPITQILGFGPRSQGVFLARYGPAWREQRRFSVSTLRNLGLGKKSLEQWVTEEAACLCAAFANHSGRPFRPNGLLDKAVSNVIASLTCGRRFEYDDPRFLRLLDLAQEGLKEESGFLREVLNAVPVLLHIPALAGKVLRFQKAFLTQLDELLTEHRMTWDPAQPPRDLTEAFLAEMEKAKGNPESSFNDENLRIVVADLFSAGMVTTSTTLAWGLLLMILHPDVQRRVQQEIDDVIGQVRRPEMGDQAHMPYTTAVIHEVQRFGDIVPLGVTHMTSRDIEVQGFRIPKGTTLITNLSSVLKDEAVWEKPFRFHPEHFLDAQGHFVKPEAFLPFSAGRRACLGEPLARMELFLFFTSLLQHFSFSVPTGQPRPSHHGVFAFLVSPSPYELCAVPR

[14] = Terminal half-life in rat at 0.5 mg/kg, iv or 2 mg/kg, po; assay type: ADME, organism-based; conditions: in vivo, read-out: beta t1/2 (converted)
Cytochrome P450 2C19 = Cytochrome P450 2C19 (Homo sapiens, UniProt P33261); experiment: Inhibition of CYP2C19 (unknown origin); assay type: ADME; how it was run: as §2
Chain of Cytochrome P450 2C19 (P33261 whole entry): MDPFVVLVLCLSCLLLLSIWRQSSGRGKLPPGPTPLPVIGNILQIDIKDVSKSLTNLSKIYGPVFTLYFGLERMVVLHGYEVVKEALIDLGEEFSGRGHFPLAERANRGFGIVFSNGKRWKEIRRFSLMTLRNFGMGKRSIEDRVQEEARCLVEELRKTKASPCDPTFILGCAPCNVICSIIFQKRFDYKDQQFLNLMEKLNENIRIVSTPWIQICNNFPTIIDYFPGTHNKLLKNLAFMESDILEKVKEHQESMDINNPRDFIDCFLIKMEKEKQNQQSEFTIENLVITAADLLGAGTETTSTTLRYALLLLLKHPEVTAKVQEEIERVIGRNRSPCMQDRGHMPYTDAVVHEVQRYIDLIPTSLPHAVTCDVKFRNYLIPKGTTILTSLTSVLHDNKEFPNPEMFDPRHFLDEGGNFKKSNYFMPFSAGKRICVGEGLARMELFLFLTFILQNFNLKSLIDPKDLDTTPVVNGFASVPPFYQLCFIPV

Compound: C[C@@H]1CC(c2cnc3c(C#N)nn([C@H](C)c4ccc(Cl)cc4Cl)c3n2)=CC[C@@H]1N1CCC[C@H]1C
Vd [1]: 4.9 L/kg | remaining at 1 h [2]: 86% | IC50 [3]: 34 nM | half-life [4]: 1820 min | remaining at 1 h [5]: 72% | clearance [6]: 1.17 mL/min/kg | bioavailability [7]: 27%

Compound: Cc1nn(C(C)c2ccc(Cl)cc2Cl)c2nc(N3CCC(N4CCCCC4)C(C)C3)cnc12 (stereo not drawn)
CLH [8]: 38.3 mL/min/kg | IC50 [3]: 126 nM | AUC(0-inf) [9]: 217 ng·h/mL

Compound: Cc1nn([C@H](C)c2ccc(Cl)cc2Cl)c2nc(N3CC[C@H](N4CCC[C@H]4CCC#N)[C@H](C)C3)cnc12
IC50 [3]: 41 nM

Compound: Cc1nn([C@H](C)c2ccc(Cl)cc2Cl)c2nc(N3CC[C@@H](N4CCCCC4)[C@@H](C)C3)cnc12
IC50 [3]: 803 nM

Compound: C[C@@H]1CC(c2cnc3c(C#N)nn([C@H](C)c4ccc(Cl)cc4Cl)c3n2)=CC[C@@H]1N1CCC[C@H]1C(F)(F)F
IC50 [3]: > 5000 nM

Compound: Cc1nn([C@H](C)c2ccc(Cl)cc2Cl)c2nc(N3CC[C@H](N4CCC[C@H]4C(=O)O)[C@H](C)C3)cnc12
IC50 [3]: 670 nM

Compound: Cc1nn([C@H](C)c2ccc(Cl)cc2Cl)c2nc(N3CC[C@H](N4CCC[C@H]4C(N)=O)[C@H](C)C3)cnc12
IC50 [3]: 170 nM

Continued by falling IC50 [3], values first:

CLH [8]: 101.7 mL/min/kg | IC50 [3]: 251 nM | AUC(0-inf) [9]: 82 ng·h/mL
Compound: CC1CN(c2cnc3c(C#N)nn(C(C)c4ccc(Cl)cc4Cl)c3n2)CCC1N1CCCCC1 (stereo not drawn)

IC50 [3]: 104 nM
Compound: Cc1nn([C@H](C)c2ccc(Cl)cc2Cl)c2nc(N3CC[C@H](N4CCC[C@H]4CCS(C)(=O)=O)[C@H](C)C3)cnc12

IC50 [3]: 69 nM
Compound: Cc1nn([C@H](C)c2ccc(Cl)cc2Cl)c2nc(N3CC[C@H](N4CCCC4)[C@H](C)C3)cnc12

remaining at 1 h [2]: 97% | IC50 [3]: 54 nM | remaining at 1 h [5]: 71%
Compound: C[C@@H]1CC(c2cnc3c(C#N)nn([C@H](C)c4ccc(Cl)cc4Cl)c3n2)=CC[C@@H]1N1CCC[C@H]1C(N)=O

IC50 [3]: 42 nM
Compound: Cc1nn([C@H](C)c2ccc(Cl)cc2Cl)c2nc(N3CC[C@H](N4CCCCC4)[C@H](C)C3)cnc12

IC50 [3]: 32 nM
Compound: Cc1nn([C@H](C)c2ccc(Cl)cc2Cl)c2nc(N3CC[C@H](N4CCC[C@H]4CCS(N)(=O)=O)[C@H](C)C3)cnc12

bioavailability [10]: 7% | Vd [11]: 13.4 L/kg | IC50 (Cytochrome P450 1A2): > 10 µM | remaining at 1 h [2]: 74% | IC50 [3]: 27 nM | CLH [12]: 114.6 mL/min/kg | remaining at 1 h [5]: 19% | IC50 (Cytochrome P450 3A4): > 10 µM | AUC(0-inf) [13]: 23.2 ng·h/mL | IC50 (Cytochrome P450 2C9): > 10 µM | IC50 (Cytochrome P450 2D6): > 10 µM | half-life [14]: 126 min | IC50 (Cytochrome P450 2C19): > 10 µM
Compound: C[C@@H]1CN(c2cnc3c(C#N)nn([C@H](C)c4ccc(Cl)cc4Cl)c3n2)CC[C@@H]1N1CCC[C@H]1CO
